Calls of active or inactive are those of the source. No cut-off for these calls is given here.
Experiments:
Leishmania infantum [1] = test: Antileishmanial activity against Leishmania infantum MCAN/ES/92/BCN 83 promastigotes at 100 ug/ml after 48 hrs by resazurin method; type: functional; settings: for inhibition of growth at 100 µg/mL: MCAN/ES/92/BCN 83, 48 h, read-out: GI
Summary of the method: (§1)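 L. infantum MCAN/ES/92/BCN 83 promastigotes (Schneider's medium, 20% heat-inactivated FBS, 26 °C), 2.5 × 10^5 per well. Compounds in DMSO were first screened at 1, 10, 100 µg/mL, then 252 to 1.9 µM for active ones. After 48 h at 26 °C, resazurin was added and fluorescence read (ex 535/em 590 nm) for % growth inhibition. Triplicates; IC50 by least-squares linear regression.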

Leishmania infantum [2] = test: Antileishmanial activity against Leishmania infantum MCAN/ES/92/BCN 83 promastigotes after 48 hrs by resazurin method; type: functional, organism-based; summary of the method: as §1
J774 = test: Cytotoxicity against mouse J774 cells after 24 hrs by resazurin reduction test; type: cell-based
Summary of the method: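 J774 murine macrophages (RPMI 1640, 10% FBS, 37 °C, 5% CO2), 5 × 10^4 cells/well, adhered 24 h. Then exposed to compounds for 24 h. Resazurin added for 3 h; fluorescence read at ex 535/em 590 nm, background subtracted. Each concentration assayed three times.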

Calf thymus DNA [3] = test: Binding affinity to calf thymus DNA assessed as increase in DNA viscosity at 1 to 30 uM by viscometer; type: nucleic-acid assay; settings: Bos taurus
Summary of the method: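 Ubbelohde viscometer at 25.0 or 37.0 °C. Compounds in DMF/cacodylate buffer (pH 6) 2:10 added to 50 µM CT-DNA in cacodylate buffer; final 1–30 µM. Flow times in triplicate, η = t − t0. Plotted as (η/η0)^1/3 versus the compound/DNA ratio.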

Calf thymus DNA [4] = test: Binding affinity to calf thymus DNA assessed as melting temperature (Rvb Tm = 53.8 degC); type: nucleic-acid assay; settings: Bos taurus
Nucleic Acid [5] = test: Induction of supercoiled Escherichia coli pUC18 DNA cleavage at 6 to 60 uM after 60 mins by agarose gel electrophoresis; type: nucleic-acid assay
Summary of the method: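 Supercoiled pUC18 plasmid in 0.1 M cacodylate buffer pH 6.0 with compound at 6–60 µM final, 1 h at 37 °C. Analysed by 0.8% agarose gel in 0.5× TBE with ethidium bromide, 80 V, about 2 h.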

Nucleic Acid [6] = test: Induction of Cu2+-dependent DNA cleavage in Escherichia coli pUC18 DNA assessed as degradation of super coiled form at 15 to 30 uM after 60 mins by agarose gel electrophoresis in presence of cupric chloride; type: nucleic-acid assay
Summary of the method: (§2)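 pUC18 plasmid in 0.1 M cacodylate pH 6.0 with CuCl2 + compound (1:1) at 15–45 µM final, plus ascorbate (50-fold excess over Cu(II)). 1 h at 37 °C. Supercoiled, circular and linear forms resolved on 0.8% agarose/0.5× TBE gel with ethidium bromide, 80 V, about 2 h.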

Nucleic Acid [7] = test: Induction of Cu2+-dependent DNA cleavage in Escherichia coli pUC18 DNA assessed as degradation of super coiled form at 45 uM after 60 mins by agarose gel electrophoresis in presence of cupric chloride; type: nucleic-acid assay; summary of the method: as §2
Mus musculus [8] = test: Toxicity in BALB/c mouse assessed as reduction hair loss at 5 mg/kg, ip once daily; settings: in vivo
Mus musculus [9] = test: Toxicity in BALB/c mouse assessed as reduction in body weight at 5 mg/kg, ip once daily; settings: in vivo
Leishmania infantum [10] = test: Antileishmanial activity against Leishmania infantum MCAN/ES/92/BCN 83 promastigotes-infected in BALB/c mouse assessed as reduction of parasite burden in liver at 5 mg/kg, ip once daily for 10 days by limit dilution assay relative to control; design: scale not given: the % may be the effect or the level left; settings: route intraperitoneal
Leishmania infantum [11] = test: Antileishmanial activity against Leishmania infantum MCAN/ES/92/BCN 83 promastigotes-infected in BALB/c mouse assessed as reduction of parasite burden in spleen at 5 mg/kg, ip once daily for 10 days by limit dilution assay relative to control; design: scale not given: the % may be the effect or the level left; settings: route intraperitoneal
[12] = Leishmania infantum, MCAN/ES/92/BCN 83, 48 h, read-out: IC50
[13] = Mus musculus, J774, 24 h, read-out: IC50

SMILES	inhibition of growth at 100 µg/mL (Leishmania infantum [1]) [%]	IC50 (Leishmania infantum [2]; [12]) [µM]	also measured
Cc1cc(NS(=O)(=O)c2ccc([N+](=O)[O-])cc2)n[nH]1	71.5	164	IC50 (J774; [13]): > 256 µM
O=[N+]([O-])c1cccc(S(=O)(=O)Nc2ncccn2)c1			growth inhibition (GI) (Leishmania infantum [1]): inactive; IC50 (Leishmania infantum [2]): Not Active; IC50 (J774; j774): Not Active
Cc1cc(NS(=O)(=O)c2ccc(Cl)cc2)no1	15.7	> 256	
O=S(=O)(Nc1ccc2c(c1)CCC2)c1ccccc1	45.3	> 256	
Cc1cc(C)nc(NS(=O)(=O)c2ccc(Cl)cc2)n1	71.5	224	IC50 (J774; [13]): > 256 µM
O=S(=O)(Nc1cnccn1)c1ccccc1	37	> 256	
O=[N+]([O-])c1ccc(S(=O)(=O)Nc2ccncc2)cc1	46.3	> 256	
Cc1csc(NS(=O)(=O)c2ccc([N+](=O)[O-])cc2)n1	55.6	> 256	
O=[N+]([O-])c1ccc(S(=O)(=O)Nc2ccc3[nH]ncc3c2)cc1	88.2	14.5	IC50 (J774; [13]): > 256 µM
Cc1cc(NS(=O)(=O)c2ccccc2)no1	17.9	> 256	
CS(=O)(=O)Nc1ncccn1			growth inhibition (GI) (Leishmania infantum [1]): inactive; IC50 (Leishmania infantum [2]): Not Active; IC50 (J774; j774): Not Active
O=[N+]([O-])c1ccc(S(=O)(=O)Nc2ncccn2)cc1	92.7	100	IC50 (J774; [13]): > 256 µM; Activity (Calf thymus DNA [3]): inactive; Tm (Calf thymus DNA [4]): 54.2 °C; Activity (Nucleic Acid [5]): inactive; Activity (Nucleic Acid [6]): inactive; Activity (Nucleic Acid [7]): Active; Activity (Mus musculus [8]): Non-toxic; Activity (Mus musculus [9]): Non-toxic; Activity (Leishmania infantum [10]): 97.58%; Activity (Leishmania infantum [11]): 99.82%
CCCNC(=O)CNc1ccc([N+](=O)[O-])cc1	85	156	IC50 (J774; [13]): > 256 µM; Activity (Calf thymus DNA [3]): inactive; Tm (Calf thymus DNA [4]): 54 °C; Activity (Nucleic Acid [5]): inactive; Activity (Nucleic Acid [6]): inactive; Activity (Nucleic Acid [7]): Active; Activity (Mus musculus [8]): Non-toxic; Activity (Mus musculus [9]): Non-toxic; Activity (Leishmania infantum [10]): 97.95%; Activity (Leishmania infantum [11]): 99.89%
O=[N+]([O-])c1ccc(S(=O)(=O)Nc2cnccn2)cc1	90.8	66.2	IC50 (J774; [13]): > 256 µM; Activity (Mus musculus [8]): Non-toxic; Activity (Mus musculus [9]): Non-toxic; Activity (Leishmania infantum [10]): 99.28%; Activity (Leishmania infantum [11]): 99.44%
O=S(=O)(Nc1ncccn1)c1ccc(Br)cc1			growth inhibition (GI) (Leishmania infantum [1]): inactive; IC50 (Leishmania infantum [2]): Not Active; IC50 (J774; j774): Not Active
Cc1cnc(NS(=O)(=O)c2ccc(Cl)cc2)s1	74.5	> 256	
O=[N+]([O-])c1ccc(S(=O)(=O)Nc2cccnc2)cc1	35.7	> 256	

SMILES	inhibition of growth at 100 µg/mL (Leishmania infantum [1]) [%]	IC50 (Leishmania infantum [2]; [12]) [µM]	also measured
Cc1cc(NS(=O)(=O)c2ccc([N+](=O)[O-])cc2)no1	85.6	126	IC50 (J774; [13]): > 256 µM
Cc1cc(C)nc(NS(=O)(=O)c2ccc([N+](=O)[O-])cc2)n1	33.3	> 256	
O=S(=O)(Nc1ncccn1)c1ccc(F)cc1			growth inhibition (GI) (Leishmania infantum [1]): inactive; IC50 (Leishmania infantum [2]): Not Active; IC50 (J774; j774): Not Active
Cc1cnc(NS(=O)(=O)c2ccccc2)s1	69	> 256	
Nc1ccc(S(=O)(=O)Nc2ncccn2)cc1 [SULFADIAZINE]			growth inhibition (GI) (Leishmania infantum [1]): inactive; IC50 (Leishmania infantum [2]): Not Active; IC50 (J774; j774): Not Active
O=S(=O)(Nc1ncccn1)c1ccccc1	20.3	> 256	
O=[N+]([O-])c1ccccc1S(=O)(=O)Nc1ncccn1	40.6	> 256	
Cc1cnc(NS(=O)(=O)c2ccc([N+](=O)[O-])cc2)s1	36.7	> 256	
O=S(=O)(Nc1ccc2c(c1)CCC2)c1ccc(Cl)cc1	49.9	> 256	
O=S(=O)(Nc1ncccn1)c1ccc(Cl)cc1			growth inhibition (GI) (Leishmania infantum [1]): inactive; IC50 (Leishmania infantum [2]): Not Active; IC50 (J774; j774): Not Active
O=S(=O)(Nc1cnccn1)c1ccc(Cl)cc1	25.3	> 256	
COc1ccc(S(=O)(=O)Nc2ncccn2)cc1	29.6	> 256	
O=[N+]([O-])c1ccc(S(=O)(=O)Nc2nccs2)cc1 [PARA-NITROSULFATHIAZOLE]	58.6	> 256	
O=[N+]([O-])c1ccc(S(=O)(=O)Nc2ccc3c(c2)CCC3)cc1	91.9	< 1	IC50 (J774; [13]): 61 µM
O=S(=O)(Nc1nccs1)c1ccc(Cl)cc1	65	> 256	
O=[N+]([O-])c1ccc(S(=O)(=O)Nc2ccccn2)cc1	39.3	> 256	
